A selection: hits, their analogues and other compounds. The true share with any hit is near 1%.
TLR9-MyD88 inh: inhibitors of human TLR9-MyD88 binding. CHO BLA complementation TLR9-MyD88, CCF4 FRET ratio. inhibition, % at 4.98 µM. 340,000 tested, 0.21% active. AID 504734;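 active = inhibition above the mean over all tested compounds plus 3 SD, cut at about 21% in these data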;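 also: 0% = DMSO only wells and 100% = clavulanate BLA inhibitor control wells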
NOD2 RIPK2 PPI: NOD2-RIPK2 protein interaction inhibition; CHO BLA complementation NOD2-RIPK2, CCF4 ratio; AID 624267; 360,000 tested, 0.38% active; inhibition, % at 4.98 µM; in the data active = inhibition above about 21%;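 also: 0% = vehicle only and 100% = reference blocker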
Hsp70 act: transcriptional activators of Hsp70; HeLa Hsp70 promoter luciferase reporter, luminescence; scaled: vehicle 0, proteasome-inhibitor control 100%; 200,000 tested, 0.04% active; AID 1203; activation, % at 10 µM;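 active = activation above the mean across all tested compounds plus 3 SD, cutoff set per campaign, cut at about 5.5% in these data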;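 also: 100% = MG132 at 30 µM as the positive control and 0% = DMSO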
TLR4 MyD88 comp: inhibitors of human TLR4-MyD88 binding. 200,000 tested, 0.18% active. HeLa CL3-4 TLR4/MyD88 BLA complementation, FRET ratio. inhibition, % at 8.4 µM. O00206+Q99836. AID 861; in the data active = inhibition above about 25%;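 also: 0% = vehicle and 100% = reference inhibitor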
b-catenin transl: alters nuclear translocation of beta-catenin in HeLa cells; 190,000 tested, 0.3% active; nuclear translocation activity, % at 5 µM; AID 1665; immunofluorescence imaging;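 active = nuclear translocation activity above 50% at 5 µM, with a well cell count of 50 or more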;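 also: per-cell ratio of nuclear to cytoplasmic median beta-catenin stain intensity; plate controls were DMSO negative control for no effect and GSK-3 inhibitor IX positive control for full effect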
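Test system: human HeLa cell line; Doses: 5 µM primary, 0.02–20 µM confirmation; Incubation: 24 h compound exposure, 37°C; Detection: beta-catenin immunofluorescence imaging with DAPI; Read-out: beta-catenin nuclear/cytoplasmic ratio, % activation.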
MT stabilizer: microtubule stabilizers in HeLa cells. HeLa tubulin immunostaining HCS, 24 h; share of cells brighter than vehicle mean+2SD. 200,000 tested, 0.83% active. % tubulin-high responders, % at 10 µM;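 active = plate Z-score above 3 for both tubulin-high and condensed-nucleus cell shares, with cell loss under 80%, at 10 µM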;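 also: anti alpha tubulin signal scored within the nucleus-defined area of each cell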
TLR4 MyD88 cnf: confirmation of human TLR4-MyD88 binding inhibitors. HeLa CL3-4 BLA complementation, CCF4 FRET ratio. 350 tested, 50% active. inhibition, % at 8.4 µM. shares compounds with TLR4 MyD88 comp. AID 941;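 active = mean inhibition across three repeat runs above about 25% carried over from the earlier screen, limit read from the data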;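 also: plate controls were DMSO only for no effect and clavulanic acid blocking BLA at full dose for full effect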
BLA inhibitor ct: beta-lactamase inhibition flagged in TLR4-MyD88 counter-screen. shares compounds with TLR4 MyD88 comp. inhibition, % at 8.4 µM. 350 tested, 63% active. HeLa BLA reporter, CCF4 FRET ratio. AID 1237;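 active = mean inhibition over three repeats above about 26% taken from the earlier screen, limit read from the data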;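 also: HeLa cells stably expressing beta-lactamase reporter as counterscreen for TLR4-MyD88 inhibitors; 0% = DMSO and 100% = clavulanic acid full inhibition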
Hsp70 act DR: dose-dependent Hsp70 transcriptional activation; calls only at 99 µM; HeLa hsp70.1pr-luc reporter, luciferase luminescence; shares compounds with Hsp70 act; 70 tested, 10% active;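 active = over 50% activation at some tested dose; inactive = under 50% activation at every tested dose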
TLR9-MyD88 cf: confirmation of human TLR9-MyD88 binding inhibitors; shares compounds with TLR9-MyD88 inh; CHO TLR9/MyD88 BLA complementation, CCF4 FRET ratio; inhibition, % at 4.98 µM; 680 tested, 51% active; AID 540250;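 active = mean inhibition across three repeats above about 21% taken from the earlier screen, limit read from the data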;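 also: blue over green emission ratio reports constitutive TLR9 MyD88 association via BLA complementation; 0% = DMSO vehicle wells and 100% = clavulanate BLA inhibitor wells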
BLA counter-1: counter-screen for TLR9-MyD88 inhibitors: non-selective beta-lactamase inhibitors; shares compounds with TLR9-MyD88 inh; AID 540251; CHO-BLA cells, CCF4 FRET ratio, BLA reporter; 680 tested, 7% active; inhibition, % at 4.98 µM;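 active = mean inhibition above a 50% cutoff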;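 also: counterscreen of TLR9-MyD88 hits on CMV-driven BLA in CHO-K1 cells; 0% = DMSO alone and 100% = clavulanate blocking BLA; higher means less blue over green ratio so more BLA blockade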
TLR9 CHO cytotox: counter-screen for TLR9-MyD88 inhibitors: cytotoxicity in CHO cells. AID 588336. 680 tested, 39% active. shares compounds with TLR9-MyD88 inh. inhibition, % at 4.98 µM. luminescence; in the data active = inhibition above about 11%
NOD2-RIPK2 conf: NOD2-RIPK2 interaction inhibition confirmed; shares compounds with NOD2 RIPK2 PPI; CHO cells, NOD2-RIPK2 BLA complementation, CCF4 FRET; inhibition, % at 4.98 µM; 1,200 tested, 70% active;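 active = mean inhibition across replicates above a set limit taken from the earlier primary screen, cut at about 21% in these data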;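 also: 0% = DMSO-only wells and the high end = clavulanate BLA-blocked wells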
BLA counter-2: NOD2-RIPK2 counterscreen BLA reporter activity. CHO BLA reporter, CCF4 FRET ratio. inhibition, % at 4.98 µM. 1,200 tested, 57% active. shares compounds with NOD2 RIPK2 PPI;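 active = mean inhibition above the low-control mean inhibition plus three low-control SD, cut at about 11% in these data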;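 also: 0% = DMSO only wells and 100% = clavulanate high control wells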
The depositor's hits bear a star; i = inactive; · = no result shown.

SMILES	TLR9-MyD88 inh	NOD2 RIPK2 PPI	Hsp70 act	TLR4 MyD88 comp	b-catenin transl	MT stabilizer	NOD2-RIPK2 conf	BLA counter-2	others
Cc1nonc1-c1nc(-c2nonc2N)n[nH]1	-15	1	0	3	0	0	·	·
CCCCn1c(=O)c(C(=O)NCc2ccccc2Cl)c(O)c2ccccc21	1	-3	·	·	·	·	·	·
CC1=CC2OC3CC4OC(=O)C=CC=CC(C(C)O)OCC(O)C5(C)OC5C(=O)OCC2(CC1O)C4(C)C31CO1 (stereo unspecified)	0	29*	·	·	·	·	17	-5
COC(=O)C1CN(C#N)N(c2ccc(Cl)cc2)C12c1ccccc1-c1ccccc12 (stereo unspecified)	10	58*	6.6*	4	·	21	·	·	Hsp70 act DR=i
CCOC(=O)[C@]12Cc3c(cc(OC)c(OC)c3OC)[C@H]1N(C1CCCCC1)C(=O)c1ccccc12	·	28*	·	·	·	·	71*	2
CC1(C)CC(=O)C(C2(O)C(=O)NC(=O)NC2=O)=C(O)C1	1	-7	0	-13	0	3	·	·
Cn1cc(C(=O)OCC(=O)Nc2ccccc2)c2ccccc21	-8	-8	·	·	·	·	·	·
O=C(Cn1cnc2sc3c(c2c1=O)CCCC3)NCCCC(=O)N1CCC2(CC1)OCCO2	2	-2	0	5	0	2	·	·
CC(C)c1oc(=O)cc2c1[C@@H](O)[C@H]1OC(=O)[C@@]3(C)C[C@@H](O)[C@@H](O)[C@@]2(C)C13 (stereo partly specified)	-3	10	0	-11	·	5	·	·
CCOC(=O)[C@]12Cc3cc(C)ccc3[C@H]1N(C1CCCCC1)C(=O)c1ccccc12	·	56*	·	·	·	·	66*	0
COc1cc(/C=C/c2nc3ccccc3c(=O)n2-c2ccc(O)cc2)ccc1O	14	10	·	·	·	·	·	·
CC=CC(C)=CC(C)C(=O)CC(O)CC1CC(=O)NC(=O)C1 (stereo unspecified)	-13	11	·	·	·	·	·	·
COc1ccc(-n2c(/C=C/c3ccc(O)c(O)c3)nc3ccccc3c2=O)cc1	24*	19	·	·	·	·	·	·	TLR9-MyD88 cf=5;BLA counter-1=6;TLR9 CHO cytotox=8
O=C1NC(=O)N(c2ccc(Cl)cc2)C(=O)/C1=C\c1ccc(Sc2nc3ccccc3[nH]2)o1	5	-1	0	-13	·	2	·	·
COc1ccc(OC)c(N2Cc3ccccc3C2=N)c1	7	2	0	-3	-2	5	·	·
CN(C)c1ccc(/C=C/[N+](=O)[O-])cc1	24*	28*	0	-5	0	2	·	·	TLR9-MyD88 cf=3;BLA counter-1=4;TLR9 CHO cytotox=-2
CCCCOC(=O)c1ccccc1C(=O)OCCCC	25*	-3	·	·	·	·	·	·	TLR9-MyD88 cf=5;BLA counter-1=2;TLR9 CHO cytotox=2
C=C1C(=O)O[C@@H]2C[C@@H](C)[C@@H]3C4OC4C(=O)[C@@]3(C)[C@@H](O)[C@H]12 (stereo partly specified)	24*	55*	·	·	0	·	52*	23*	TLR9-MyD88 cf=26*;BLA counter-1=33;TLR9 CHO cytotox=100*
CC(C)(C)n1c(O)c(C=Nc2ccc3c(c2)CCC3)c(=O)[nH]c1=O	-11	-4	0	-5	0	6	·	·
CCOC(=O)[C@]12Cc3cc(N(C)C)ccc3[C@H]1N(Cc1ccccc1)C(=O)c1ccccc12	8	23*	·	·	·	·	3	3
C=C1C(=O)OC2CC(C)C3C=CC(=O)C3(C)C(O)C12 (stereo unspecified)	8	20	·	·	·	·	·	·
CC(=O)O[C@H]1C[C@@H]2OC3C=C(C)CCC3(C)[C@@]1(C)[C@@]21CO1 (stereo partly specified)	-2	24*	·	·	·	·	28*	0
C=C1C(=O)O[C@@H]2C[C@@H](C)[C@@H]3C=CC(=O)[C@@]3(C)[C@@H](OC(=O)CC(=O)O[C@H]3[C@@H]4C(=C)C(=O)O[C@@H]4C[C@@H](C)[C@@H]4C=CC(=O)[C@]43C)[C@H]12	32*	88*	·	·	72*	·	87*	44*	TLR9-MyD88 cf=43*;BLA counter-1=35;TLR9 CHO cytotox=99*
COc1cc(O)c(C(=O)O)c(-c2cc(O)c(O)cc2C)c1	1	-3	·	·	2	·	·	·
CC1CCOC(=O)C=CC=CC(=O)OC2CC3OC4C5OC5(C)C(O)CC4(COC(=O)C1O)C2(C)C31CO1 (stereo unspecified)	-4	28*	·	·	·	·	21*	-5
SMILES	TLR9-MyD88 inh	NOD2 RIPK2 PPI	Hsp70 act	TLR4 MyD88 comp	b-catenin transl	MT stabilizer	NOD2-RIPK2 conf	BLA counter-2	others
COC1CC2C=C(C)C=CC=CC(=O)NC(c3ccccc3)CC=CCCC(O)CC(=O)C2=C1O (stereo unspecified)	·	67*	·	·	·	·	102*	79*
CNc1cc(Cl)c2nonc2c1[N+](=O)[O-]	80*	93*	18*	52*	-4	4	102*	60*	TLR4 MyD88 cnf=55*;BLA inhibitor ct=44*;Hsp70 act DR=i;TLR9-MyD88 cf=68*;BLA counter-1=28;TLR9 CHO cytotox=100*
CN(C)CCSCc1nnc2n1-c1ccc(Cl)cc1C(c1ccccc1Cl)=NC2	0	-1	·	·	·	·	·	·
O=c1c2ccccc2[se]n1-c1ccccc1	27*	10	0	5	3	3	·	·	TLR9-MyD88 cf=19;BLA counter-1=-1;TLR9 CHO cytotox=26*
CC(=O)OC1CC2OC3C=C(C)CCC3(C)C1(C)C21CO1 (stereo unspecified)	·	25*	·	·	·	·	27*	0
CC1(C)OC(c2ccccc2)=C/C(=C/C=C2C(=O)NC(=O)NC2=O)O1	34*	32*	0	24	8	6	57*	56*	TLR9-MyD88 cf=24*;BLA counter-1=27;TLR9 CHO cytotox=-4
O=C(NC1CCCCC1)N1Cc2cc(-c3cccc(F)c3)ccc2-n2nncc2C1	·	-2	·	·	·	·	·	·
CC12C(C(=O)O)C1(c1ccccc1)C2C(=O)O (stereo unspecified)	-2	0	·	·	·	·	·	·
